Screening data deposited in PubChem by several laboratories.
Hits are enriched below; roughly 2.2% of the tested compounds scored in any of these assays.
APJ antag: APJ receptor antagonism; CHO-K1 APJ beta-arrestin complementation, luminescence; inhibition, % at 20 µM; hit rate 0.32% among 330,000; P35414; AID 2521;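 active = inhibition above about 40% at 20 µM, limit read from the data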;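 also: cells challenged with 10 nM apelin-13 agonist together with compound; plate controls were apelin-13 plus DMSO wells for no effect and DMSO wells lacking apelin-13 for full effect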
HTR2A ag: activates the mouse 5-HT2A serotonin receptor; CHO-K1 mHTR2A beta-arrestin complementation, luminescence; percent of 30 µM serotonin response; P35363; AID 624169; hit rate 0.66% among 360,000; activation, % at 7.6 µM;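 active = activation above a run cutoff, the mean activation of all tested compounds plus 3 SD, cut at about 14% in these data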;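 also: 0% = plate median of compound wells and 100% = 30 µM serotonin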
Target sequence (P35363 whole entry, looked up): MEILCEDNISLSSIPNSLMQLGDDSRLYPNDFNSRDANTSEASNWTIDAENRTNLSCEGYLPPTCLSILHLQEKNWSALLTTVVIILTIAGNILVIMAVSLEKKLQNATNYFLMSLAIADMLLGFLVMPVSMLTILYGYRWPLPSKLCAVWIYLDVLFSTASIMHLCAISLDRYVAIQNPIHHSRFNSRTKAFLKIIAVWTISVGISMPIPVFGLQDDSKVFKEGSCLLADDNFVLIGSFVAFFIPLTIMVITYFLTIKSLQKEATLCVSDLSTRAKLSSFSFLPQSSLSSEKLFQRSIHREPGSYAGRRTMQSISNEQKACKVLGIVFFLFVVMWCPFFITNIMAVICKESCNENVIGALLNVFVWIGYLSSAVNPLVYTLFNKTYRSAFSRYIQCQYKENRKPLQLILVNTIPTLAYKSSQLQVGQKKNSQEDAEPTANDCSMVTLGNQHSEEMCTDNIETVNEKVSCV
EBI2 block: antagonists of human EBI2 receptor; P32249; EBI2 beta-arrestin recruitment, luminescence, 7a,25-OHC stimulated; hit rate 0.81% among 360,000; AID 651636; inhibition, % at 5 µM; in the data active = inhibition above about 38%;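 also: enzyme fragment complementation signal reports receptor beta-arrestin coupling in cells; 0% = agonist plus DMSO wells and 100% = wells without agonist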
CCR6 antagonist: blocks CCL20-driven beta-arrestin recruitment at human CCR6; CHO-K1 CCR6 PathHunter beta-arrestin, luminescence, CCL20-stimulated; inhibition, % at 20 µM; hit rate 0.49% among 340,000;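 active = compounds whose inhibition of the agonist-driven luminescence signal at 20 µM reaches about 50%, limit read from the data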;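 also: cells stimulated with CCL20 at 14 nM final; plate controls were DMSO with CCL20 for no effect and DMSO without agonist for full effect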
APJ ag: APJ receptor agonism; P35414; CHO-K1 APJ PathHunter beta-arrestin, luminescence; 0% DMSO wells, 100% apelin; activation, % at 20 µM; hit rate 0.11% among 330,000;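 active = activation more than six SD over the plate average, tested at 20 µM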;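 also: 0% = DMSO alone and 100% = apelin-13 at 10 nM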
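Test system: CHO-K1 APJ beta-arrestin complementation cell line. Amount: cell density 1000 per well. Controls: DMSO negative, 10 nM Apelin-13 positive. Signal: luminescent beta-gal fragment complementation, chemiluminescent substrate. Read-out basis: agonist-driven arrestin binding to APJ. Timing: compound stimulation 90 min at 25 °C, detection 60 min.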
CXCR6 block: blocks human CXCR6 beta-arrestin recruitment; hit rate 0.36% among 360,000; inhibition, % at 20 µM; O00574; CHO-K1 PathHunter CXCR6 beta-arrestin, luminescence; in the data active = inhibition above about 34%, passing the limit was not always enough;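 also: antagonist mode with CXCL16 agonist at 10 nM final; 0% = 10 nM CXCL16 with DMSO and 100% = unstimulated wells without agonist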
* marks the source's active call; other numbers are inactive results; . = no result shown.

SMILES	APJ antag	HTR2A ag	EBI2 block	CCR6 antagonist	APJ ag	CXCR6 block
COc1ccc(C2=Nc3ccccc3N(C(=O)c3ccc4ncccc4c3)C2C(=O)NC2CCCC2)cc1 (centres undefined)	.	1	2	.	.	.
CC1(O)CC(c2ccc(Cl)cc2)=NN1C(=O)c1ccc(Cl)cc1 (centres undefined)	4	-8	17	57*	-4	28
Oc1ccc(F)c2cccnc12	-17	1	4	38	-2	28
COc1ccc(C(=O)NNC(=S)NC(=O)C(C)(C)C)cc1	28	-4	5	62*	-9	36
CS(=O)(=O)Nc1cccc(-c2cc(NC=O)c3ncc(-c4ccc(F)c(Cl)c4)n3c2)c1	.	0	16	.	.	2
COC(=O)[C@]12CCCCC=C1N(Cc1ccc(Cl)cc1Cl)C(=O)[C@H](CC(=O)N1CCSCC1)C2	.	-3	10	.	.	11
C=CCn1c(Sc2ncc([N+](=O)[O-])s2)n[nH]c1=O	31	-7	6	56*	11	42*
COc1ccccc1OC(=O)c1cc2ccccc2oc1=O	11	-1	-12	-6	-1	-1
Nc1ccccc1Sc1nc2ccccc2[nH]1	-5	-2	64*	-7	2	-13
COc1ccc(Nc2c([N+](=O)[O-])ccc3c2=NC2(CCCCC2)N=3)cc1	-20	2	61*	10	-1	-3
CCCn1c(CNc2ccccc2O)nc2ccccc21	-56	5	-11	62*	7	31
COC(=O)[C@]12CCCCC=C1N(Cc1ccccc1)C(=O)[C@H](CC(=O)N1CCC(c3ccccc3)CC1)C2	.	8	10	.	.	2
CCCCOCCCNC(=O)C[C@@H]1C[C@@]2(C(=O)OC)CC(C)(C)CC=C2N(Cc2ccccc2)C1=O	.	5	9	.	.	.
Cc1ccc(F)c(S(=O)(=O)NC(=O)C2(C)CCN2C(=O)Cc2ccccc2)c1 (centres undefined)	.	0	7	.	.	-13
CCN1C/C(=C\c2cccc([N+](=O)[O-])c2)C(=O)/C(=C/c2cccc([N+](=O)[O-])c2)C1	.	-2	40	73*	.	31
O=C1C=CC(=O)N1Cc1ccccc1	-28	18*	3	107*	2	90*
Cc1cccc(C)c1NC(=O)c1nc(S(=O)(=O)Cc2ccccc2)ncc1Cl	-4	-9	30	55*	-8	54*
O=[N+]([O-])/C=C/c1c(OCc2ccccc2)ccc2ccccc12	5	-10	6	.	2	36*
COc1cccc(CN2CCC(C(=O)NC(C)c3cccc4ccccc34)CC2)c1 (centres undefined)	.	2	-7	.	.	8
CCc1nc2c(OCCOc3ccc(F)cc3)cccn2c1N(C=O)Cc1ccccc1	.	-2	-2	.	.	-1
COc1ccc(-c2nc(=S)c3ccc4ccccc4c3[nH]2)cc1	.	3	3	71*	.	45*
COc1ccc(/C(C)=N/Nc2ncc(Cl)cc2Cl)c(O)c1	11	-8	43*	22	-1	2
Nc1c(Cl)cc2c(c1Oc1ccccc1)C(=O)c1ccccc1C2=O	6	-4	10	22	2	38*
Cc1ccc(-n2nc(C)c3c(C)c(CCC(=O)Nc4ccc(CN5CCCC5)cc4)c(C)nc32)cc1	-4	-3	14	52*	0	-10
CC(=O)Nc1cc(-c2ccncc2)cn2c(-c3ccccc3)cnc12	.	-1	7	.	.	7
SMILES	APJ antag	HTR2A ag	EBI2 block	CCR6 antagonist	APJ ag	CXCR6 block
COc1ccc(NC(=O)c2cc(C3CCCCN3C(=O)c3cccs3)on2)c(C)c1 (centres undefined)	.	3	-7	.	.	-5
Cn1c(=O)c([N+](=O)[O-])c(Cl)c2ccccc21	.	-9	16	101*	.	88*
Cn1cccc1C(C#N)c1cccc(F)c1C#N (centres undefined)	34	-2	-11	55*	-7	4
COc1ccccc1C(=O)NNC(=S)NC(=O)c1cc(OC)c(OC)c(OC)c1	26	5	4	58*	-5	32
CC1(C(=O)Nc2ccc(Cl)c(Cl)c2)CCN1C(=O)CC(c1ccccc1)c1ccccc1 (centres undefined)	.	-4	8	.	.	2
CC1CC(O)C2C3(C)CCCC2(COC3=O)C12CCC1(CCOC1=O)O2 (centres undefined)	.	7	-6	.	.	3
CSCCC(C(=O)NCc1ccccc1)n1c(-c2ccc3c(c2)CCO3)nc2ccccc21 (centres undefined)	.	-8	9	.	.	.
CCN(CC(=O)Nc1ccc2c(c1)OCCO2)C(=O)CCOc1ccccc1	5	-3	7	-2	-4	0
CCC(C)Sc1ccc(-c2nc3ccc(C)cn3c2NCc2ccccc2)cc1OC (centres undefined)	-68	-15	69*	46	14	31
Cc1[nH]c2ccccc2c1/C=N/Nc1ccccc1[N+](=O)[O-]	43*	-5	6	39	-8	29
CC1(C)C(=O)C=CC(=O)C(C)(C)C(=O)C=CC(=O)C(C)(C)C2=CC=C(O2)C(C)(C)C(=O)C=CC1=O	.	-7	-2	55*	.	4
Nc1ccc(-c2nc(-c3ccccc3)nc3ccccc23)cc1	5	3	-5	14	-5	-3
CCN(CC(=O)Nc1c(F)cccc1F)C(=O)CCCSc1nc2ccccc2[nH]1	.	0	-1	.	.	-4
CN(c1ccc(OCC(=O)NCCc2ccccc2)cc1)S(=O)(=O)c1ccc(Cl)cc1	-7	-2	34	31	-5	10
C(=N\Nc1nc2ccccc2s1)/c1ccccn1	34	.	.	77*	-2	.
CC(C)CC(=O)n1sc(NC(=O)c2ccccc2)nc1=O	14	5	-4	1	-2	5
COc1cc2ccccc2cc1C(=O)Nc1cccnc1	-9	-7	1	-1	-4	1
O=C(CN1C(=O)CSc2ncccc21)NCCN1CCOCC1	-1	-6	-4	18	-1	-1
CC(=O)Nc1c([N+](=O)[O-])cc2c3c(cccc13)CC2	.	0	-12	.	.	4
O=C(NCc1ccco1)/C(=C\c1cccs1)NC(=O)c1cccs1	1	2	-2	21	-3	-4
O=[N+]([O-])c1ccc(NNC(=S)Nc2ccc(F)cc2)cc1	22	-2	3	68*	0	25
NS(=O)(=O)c1ccc(N=Nc2c(-c3ccccc3)[nH]n(-c3nc(-c4ccccc4)cs3)c2=O)cc1	32	0	2	49	-2	44*
